From ChEMBL document CHEMBL1671644, “Inhibition of human immunodeficiency virus type 1 infection by the candidate microbicide dapivirine, a nonnucleoside reverse transcriptase inhibitor” (Antimicrob Agents Chemother, 2009)

What was measured:
[1] = tested on: Human immunodeficiency virus 1; assay: Antiviral activity against HIV-1 SM024 harboring NNTRI 190A mutant infected in human MT4 cells assessed as inhibition of viral replication relative to HIV-1 3B; type: functional
Outline: (§1)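 MT-4 cells (3 x 10^4/well) infected with site-directed mutants or recombinant clinical isolates (200 TCID50/well) with drug, cultured 3 to 5 days. Viability read by MTT colorimetric antivirogram assay. IC50 by nonlinear regression; fold change = IC50 for the test isolate / IC50 for wild-type HIV-1 IIIB tested in parallel (mean or median).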

[2] = tested on: Human immunodeficiency virus 1; assay: Antiviral activity against HIV-1 subtype B V022812 harboring NNRTI V179I mutant infected in human MT4 cells assessed as inhibition of viral replication relative to HIV-1 3B; type: functional; outline: as §1
[3] = tested on: Human immunodeficiency virus 1; assay: Antiviral activity against HIV-1 SM052 harboring NNTRI 101E and 103N mutant infected in human MT4 cells assessed as inhibition of viral replication relative to HIV-1 3B; type: functional; outline: as §1
[4] = tested on: Human immunodeficiency virus 1; assay: Antiviral activity against HIV-1 subtype CRF01_AE V029521 infected in human MT4 cells assessed as inhibition of viral replication relative to HIV-1 3B; type: functional
Outline: (§2)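 Recombinant clinical HIV-1 isolates (200 TCID50/well) were tested in MT-4 cells (3 x 10^4/well) over 3–5 days, with an MTT viability read-out. IC50 was fitted by nonlinear regression. Fold change is the isolate IC50 divided by the HIV-1IIIB IC50, tested in parallel.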

[5] = tested on: Human immunodeficiency virus 1; assay: Antiviral activity against HIV-1 SM007 harboring NNTRI 103N mutant infected in human MT4 cells assessed as inhibition of viral replication relative to HIV-1 3B; type: functional; outline: as §1
[6] = tested on: Human immunodeficiency virus 1; assay: Antiviral activity against HIV-1 subtype C V022829 infected in human MT4 cells assessed as inhibition of viral replication relative to HIV-1 3B; type: functional; outline: as §1
[7] = tested on: Human immunodeficiency virus 1; assay: Antiviral activity against HIV-1 subtype CRF02_AG V022825 infected in human MT4 cells assessed as inhibition of viral replication relative to HIV-1 3B; type: functional; outline: as §1
[8] = tested on: Human immunodeficiency virus 1; assay: Antiviral activity against HIV-1 subtype D V022818 infected in human MT4 cells assessed as inhibition of viral replication relative to HIV-1 3B; type: functional; outline: as §1
[9] = tested on: Human immunodeficiency virus 1; assay: Antiviral activity against HIV-1 subtype CRF01_AE V029525 infected in human MT4 cells assessed as inhibition of viral replication relative to HIV-1 3B; type: functional; outline: as §2
[10] = tested on: Human immunodeficiency virus 1; assay: Antiviral activity against HIV-1 subtype CRF02_AG V022808 infected in human MT4 cells assessed as inhibition of viral replication relative to HIV-1 3B; type: functional; outline: as §1
[11] = tested on: Human immunodeficiency virus 1; assay: Antiviral activity against HIV-1 SM026 harboring NNTRI 103N and 181C mutant infected in human MT4 cells assessed as inhibition of viral replication relative to HIV-1 3B; type: functional; outline: as §1
[12] = tested on: Human immunodeficiency virus 1; assay: Antiviral activity against HIV-1 subtype F V029522 infected in human MT4 cells assessed as inhibition of viral replication relative to HIV-1 3B; type: functional; outline: as §1
[13] = tested on: Human immunodeficiency virus 1; assay: Antiviral activity against HIV-1 SM002 harboring NNTRI 181C mutant infected in human MT4 cells assessed as inhibition of viral replication relative to HIV-1 3B; type: functional; outline: as §1
[14] = tested on: Human immunodeficiency virus 1; assay: Antiviral activity against HIV-1 subtype B V022813 infected in human MT4 cells assessed as inhibition of viral replication relative to HIV-1 3B; type: functional; outline: as §1
[15] = tested on: Human immunodeficiency virus 1; assay: Antiviral activity against HIV-1 subtype B V022809 infected in human MT4 cells assessed as inhibition of viral replication relative to HIV-1 3B; type: functional; outline: as §1
[16] = tested on: Human immunodeficiency virus 1; assay: Antiviral activity against HIV-1 SM012 harboring NNTRI 108I mutant infected in human MT4 cells assessed as inhibition of viral replication relative to HIV-1 3B; type: functional; outline: as §1
[17] = tested on: Human immunodeficiency virus 1; assay: Antiviral activity against HIV-1 subtype B V022810 harboring NNRTI A98S andK101R mutant infected in human MT4 cells assessed as inhibition of viral replication relative to HIV-1 3B; type: functional; outline: as §1
[18] = tested on: Human immunodeficiency virus 1; assay: Antiviral activity against HIV-1 subtype CRF05_DF V022824 harboring NNRTI V106I mutant infected in human MT4 cells assessed as inhibition of viral replication relative to HIV-1 3B; type: functional; outline: as §1
[19] = tested on: Human immunodeficiency virus 1; assay: Antiviral activity against HIV-1 subtype B V022814 infected in human MT4 cells assessed as inhibition of viral replication relative to HIV-1 3B; type: functional; outline: as §1
[20] = tested on: Human immunodeficiency virus 1; assay: Antiviral activity against HIV-1 subtype CRF05_DF V022823 infected in human MT4 cells assessed as inhibition of viral replication relative to HIV-1 3B; type: functional; outline: as §1
[21] = tested on: Human immunodeficiency virus 1; assay: Antiviral activity against HIV-1 subtype B V022807 infected in human MT4 cells assessed as inhibition of viral replication relative to HIV-1 3B; type: functional; outline: as §2
[22] = tested on: Human immunodeficiency virus 1; assay: Antiviral activity against HIV-1 subtype O V029524 harboring NNRTI A98G, V179E and Y181C mutant infected in human MT4 cells assessed as inhibition of viral replication relative to HIV-1 3B; type: functional; outline: as §1
[23] = tested on: Human immunodeficiency virus 1; assay: Antiviral activity against HIV-1 subtype B V022815 infected in human MT4 cells assessed as inhibition of viral replication relative to HIV-1 3B; type: functional; outline: as §2
[24] = tested on: Human immunodeficiency virus 1; assay: Antiviral activity against HIV-1 subtype H V022827 harboring NNRTI V179I mutant infected in human MT4 cells assessed as inhibition of viral replication relative to HIV-1 3B; type: functional; outline: as §1
[25] = tested on: Human immunodeficiency virus 1; assay: Antiviral activity against HIV-1 subtype C V022831 infected in human MT4 cells assessed as inhibition of viral replication relative to HIV-1 3B; type: functional; outline: as §1
[26] = tested on: Human immunodeficiency virus 1; assay: Antiviral activity against HIV-1 subtype H V029523 harboring NNRTI K101Q and V179I mutant infected in human MT4 cells assessed as inhibition of viral replication relative to HIV-1 3B; type: functional; outline: as §1
[27] = tested on: Human immunodeficiency virus 1; assay: Antiviral activity against HIV-1 subtype D V022832 infected in human MT4 cells assessed as inhibition of viral replication relative to HIV-1 3B; type: functional; outline: as §1
[28] = tested on: Human immunodeficiency virus 1; assay: Antiviral activity against HIV-1 subtype CRF01_AE V022822 infected in human MT4 cells assessed as inhibition of viral replication relative to HIV-1 3B; type: functional; outline: as §1
[29] = tested on: Human immunodeficiency virus 1; assay: Antiviral activity against HIV-1 subtype C V022816 infected in human MT4 cells assessed as inhibition of viral replication relative to HIV-1 3B; type: functional; outline: as §2
[30] = tested on: Human immunodeficiency virus 1; assay: Antiviral activity against HIV-1 subtype CRF02_AG V022826 infected in human MT4 cells assessed as inhibition of viral replication relative to HIV-1 3B; type: functional; outline: as §1
[31] = tested on: Human immunodeficiency virus 1; assay: Antiviral activity against HIV-1 subtype H V022828 harboring NNRTI K101Q and V179I mutant infected in human MT4 cells assessed as inhibition of viral replication relative to HIV-1 3B; type: functional; outline: as §1
[32] = tested on: Human immunodeficiency virus 1; assay: Antiviral activity against HIV-1 subtype B V022811 infected in human MT4 cells assessed as inhibition of viral replication relative to HIV-1 3B; type: functional; outline: as §2
[33] = tested on: Human immunodeficiency virus 1; assay: Antiviral activity against HIV-1 SM034 harboring NNTRI 188L mutant infected in human MT4 cells assessed as inhibition of viral replication relative to HIV-1 3B; type: functional; outline: as §1
[34] = tested on: Human immunodeficiency virus 1; assay: Antiviral activity against HIV-1 subtype D V022819 infected in human MT4 cells assessed as inhibition of viral replication relative to HIV-1 3B; type: functional; outline: as §1
[35] = tested on: Human immunodeficiency virus 1; assay: Antiviral activity against HIV-1 SM051 harboring NNTRI 100I and 103N mutant infected in human MT4 cells assessed as inhibition of viral replication relative to HIV-1 3B; type: functional; outline: as §1
[36] = tested on: Human immunodeficiency virus 1; assay: Antiviral activity against HIV-1 subtype CRF01_AE V022821 infected in human MT4 cells assessed as inhibition of viral replication relative to HIV-1 3B; type: functional; outline: as §2
[37] = tested on: Human immunodeficiency virus 1; assay: Antiviral activity against HIV-1 SM058 harboring NNTRI 227L and 106A mutant infected in human MT4 cells assessed as inhibition of viral replication relative to HIV-1 3B; type: functional; outline: as §1
[38] = tested on: Human immunodeficiency virus 1; assay: Antiviral activity against HIV-1 subtype CRF05_DF V022833 harboring NNRTI V179I mutant infected in human MT4 cells assessed as inhibition of viral replication relative to HIV-1 3B; type: functional; outline: as §1
[39] = tested on: Human immunodeficiency virus 1; assay: Antiviral activity against HIV-1 SM030 harboring NNTRI 100I mutant infected in human MT4 cells assessed as inhibition of viral replication relative to HIV-1 3B; type: functional; outline: as §1
[40] = tested on: Human immunodeficiency virus 1; assay: Antiviral activity against HIV-1 subtype CRF01_AE V022820 infected in human MT4 cells assessed as inhibition of viral replication relative to HIV-1 3B; type: functional; outline: as §1
[41] = tested on: Human immunodeficiency virus 1; assay: Antiviral activity against HIV-1 subtype CRF02_AG V022830 infected in human MT4 cells assessed as inhibition of viral replication relative to HIV-1 3B; type: functional; outline: as §1
[42] = Toxicity against human cervical tissue explants after 24 hrs by MTT assay
Outline: (§3)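 Ectocervical tissue explants, uninfected, exposed to drug for 2 or 24 h at 37°C. Viability by MTT dye reduction per milligram tissue, read right after exposure or after overnight culture following the 2-h exposure, as percent of unexposed controls. Four donors, each condition in triplicate; CC50 by nonlinear regression.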

[43] = Toxicity against human cervical tissue explants after 2 hrs by MTT assay; outline: as §3

## Cc1ccnc2c1NC(=O)c1cccnc1N2C1CC1 [NEVIRAPINE]
[1]
  Ratio IC50: 96
[2]
  Ratio IC50: 0.8
[3]
  Ratio IC50: 22
[4]
  Ratio IC50: 1.4
[5]
  Ratio IC50: 22
[6]
  Ratio IC50: 0.6
[7]
  Ratio IC50: 0.7
[8]
  Ratio IC50: 0.5
[9]
  Ratio IC50: 7
[10]
  Ratio IC50: 0.8
[11]
  Ratio IC50: 222
[12]
  Ratio IC50: 2.1
[13]
  Ratio IC50: 222
[14]
  Ratio IC50: 1
[15]
  Ratio IC50: 5
[16]
  Ratio IC50: 1
[17]
  Ratio IC50: 1.7
[18]
  Ratio IC50: 3.1
[19]
  Ratio IC50: 2.4
[20]
  Ratio IC50: 0.9
[21]
  Ratio IC50: 3.4
[22]
  Ratio IC50: 89
[23]
  Ratio IC50: 1
[24]
  Ratio IC50: 0.4
[25]
  Ratio IC50: 0.9
[26]
  Ratio IC50: 1.4
[27]
  Ratio IC50: 0.9
[28]
  Ratio IC50: 0.8
[29]
  Ratio IC50: 3.8
[30]
  Ratio IC50: 0.4
[31]
  Ratio IC50: 1.1
[32]
  Ratio IC50: 3.4
[33]
  Ratio IC50: 222
[34]
  Ratio IC50: 1
[35]
  Ratio IC50: 22
[36]
  Ratio IC50: 1.2
[37]
  Ratio IC50: 22
[38]
  Ratio IC50: 1.7
[39]
  Ratio IC50: 5
[40]
  Ratio IC50: 1.3
[41]
  Ratio IC50: 1.3

## CCCCCCCCCc1ccc(OCCOCCOCCOCCOCCOCCOCCOCCOCCO)cc1 [NONOXYNOL 9]
[42]
  CC50: 0.003%
[43]
  CC50: 0.07%

## CC(C)Nc1cccnc1N1CCN(C(=O)c2cc3cc(NS(C)(=O)=O)ccc3[nH]2)CC1 [DELAVIRDINE]
[1]
  Ratio IC50: 2
[2]
  Ratio IC50: 6
[3]
  Ratio IC50: 90
[4]
  Ratio IC50: 4.4
[5]
  Ratio IC50: 105
[6]
  Ratio IC50: 2.7
[7]
  Ratio IC50: 1.9
[8]
  Ratio IC50: 0.9
[9]
  Ratio IC50: 20
[10]
  Ratio IC50: 0.6
[11]
  Ratio IC50: 621
[13]
  Ratio IC50: 83
[14]
  Ratio IC50: 0.7
[15]
  Ratio IC50: 2.6
[16]
  Ratio IC50: 2
[17]
  Ratio IC50: 2.7
[18]
  Ratio IC50: 1.3
[19]
  Ratio IC50: 1.9
[20]
  Ratio IC50: 0.6
[21]
  Ratio IC50: 3.6
[22]
  Ratio IC50: 140
[23]
  Ratio IC50: 4.9
[24]
  Ratio IC50: 0.3
[25]
  Ratio IC50: 2.6
[26]
  Ratio IC50: 2.6
[27]
  Ratio IC50: 1.1
[28]
  Ratio IC50: 2.7
[29]
  Ratio IC50: 5.3
[30]
  Ratio IC50: 1.3
[31]
  Ratio IC50: 2
[32]
  Ratio IC50: 3.7
[33]
  Ratio IC50: 12
[34]
  Ratio IC50: 2.3
[35]
  Ratio IC50: 621
[36]
  Ratio IC50: 2.3
[37]
  Ratio IC50: 10
[38]
  Ratio IC50: 0.6
[39]
  Ratio IC50: 215
[41]
  Ratio IC50: 0.9
